# Variants at the floor of the assay were thinned out.
# B1: tRNA (parent)
# chain: GUUCCGUUGGCGUAAUGGUAACGCGUCUCCCUCCUAAGGAGAAGACUGCGGGUUCGAGUCCCGUACGGAACG
# Variants of: B1
# Test: yeast fitness relative to wild type (ratio to wild type); higher = fitter; tRNA-Arg(CCU), competitive growth, 37 C, YPD
# Procedure, shortened: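 Gene amplicons from the start population and from each of six end populations were read by 100-nucleotide paired-end sequencing. Those end populations came from pooled Saccharomyces cerevisiae strains carrying tRNA-Arg(CCU) gene variants at the native locus, competed in YPD at 37°C for 24 hours. Fitness relative to wild type was worked out from changes in genotype frequencies. Genotypes needed ≥ 100 starting reads, and estimates < 0.5 were set to 0.5.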
row,Variant,yeast fitness
1,A21U C34G G39A C55U C61G,≤ 0.5
2,A21U C34G G68A,≤ 0.5
3,A21U C34G U64A,≤ 0.5
4,A21U C34U A42U U64A G68U,0.659
5,A21U C34U A45G G50A,≤ 0.5
6,A21U C34U U35A G39A,0.594
7,A21U C46A,0.767
8,A21U C46A C62U C66U,≤ 0.5
9,A21U C46U,0.86
10,A21U C46U C66A,≤ 0.5
11,A21U C49A,≤ 0.5
12,A21U C49A G50C,≤ 0.5
13,A21U C49A G50C A57C C66G,0.561
14,A21U C49G A69C,≤ 0.5
15,A21U C55G G56C,≤ 0.5
16,A21U C55G G68A A70C,≤ 0.5
17,A21U C55U,0.607
18,A21U C55U A65C,≤ 0.5
19,A21U C55U C62G,≤ 0.5
20,A21U C55U G56A,0.567
21,A21U C55U G68C,≤ 0.5
22,A21U C60U,0.584
23,A21U C62A,0.613
24,A21U C62A G67A A69G,≤ 0.5

row,Variant,yeast fitness
1,A21U C62U,0.716
2,A21U C66G,0.513
3,A21U G23A A42C U59G A69C,≤ 0.5
4,A21U G23A U64C G67A,0.568
5,A21U G23C C24U,0.658
6,A21U G23C G58U A65G G67A,≤ 0.5
7,A21U G25A A69C,0.605
8,A21U G25A C29A A36G C46A C55A,≤ 0.5
9,A21U G25A C33U A57U U59C,0.562
10,A21U G25A C60U,≤ 0.5
11,A21U G25A G50A G68U,≤ 0.5
12,A21U G25A G68U,0.547
13,A21U G25C,1.08
14,A21U G25C A43G A65G,0.609
15,A21U G38A,0.682
16,A21U G38C A65C,≤ 0.5
17,A21U G39C,0.574
18,A21U G39C C55A A57C,≤ 0.5
19,A21U G39C U47A,0.512
20,A21U G39U A43C G63A,≤ 0.5
21,A21U G41A,0.727
22,A21U G41A A42C U54G,≤ 0.5
23,A21U G41A A42C U59C A69U,≤ 0.5
24,A21U G41A U54C,0.723

row,Variant,yeast fitness
1,A21U G41C,0.715
2,A21U G41C A43C U54G A69C,0.551
3,A21U G44A G56A,≤ 0.5
4,A21U G44C,0.769
5,A21U G48A A57U,0.714
6,A21U G48C G63A,≤ 0.5
7,A21U G50A,0.629
8,A21U G51A,0.751
9,A21U G51A C66A,≤ 0.5
10,A21U G51C,≤ 0.5
11,A21U G52A,0.566
12,A21U G52C C61U,≤ 0.5
13,A21U G56A G67A,≤ 0.5
14,A21U G56A G67U A69C,≤ 0.5
15,A21U G56C,0.579
16,A21U G56C U64C,≤ 0.5
17,A21U G58A,0.721
18,A21U G63C,0.633
19,A21U U26A A70C,≤ 0.5
20,A21U U26A C30G A36C A57G,≤ 0.5
21,A21U U26A U54A A70U,≤ 0.5
22,A21U U26A U54A G63C A65C,0.554
23,A21U U26C,0.657
24,A21U U26G G50C,0.586

row,Variant,yeast fitness
1,A21U U28A A42C C49G C62U,≤ 0.5
2,A21U U28C C31U,0.637
3,A21U U28G,0.659
4,A21U U28G A69C,0.529
5,A21U U28G U59G,0.609
6,A21U U32A,0.643
7,A21U U32G,0.808
8,A21U U32G C55A U59C,≤ 0.5
9,A21U U32G G51C A70G,≤ 0.5
10,A21U U32G U59C,0.732
11,A21U U32G U59C G68A,≤ 0.5
12,A21U U35A,0.584
13,A21U U35A A65C,≤ 0.5
14,A21U U35A G44A,≤ 0.5
15,A21U U53A A65C G67A,0.682
16,A21U U54A,0.533
17,A21U U54A A69U,≤ 0.5
18,A21U U54A A70G,0.565
19,A21U U54C C55G C60A C61G C66G,≤ 0.5
20,A21U U59A A69C,≤ 0.5
21,A21U U59A A70U,0.532
22,A21U U59C,0.672
23,A21U U59G,0.583
24,A21U U64G,0.709

row,Variant,yeast fitness
1,A21U U64G A69G,≤ 0.5
2,C22A A36C C55G C61A,0.611
3,C22A A36U,0.586
4,C22A A36U G68C,≤ 0.5
5,C22A A37C,0.641
6,C22A A37C A65G C66U,≤ 0.5
7,C22A A37C A69C,≤ 0.5
8,C22A A37C G56C,≤ 0.5
9,C22A A37G,0.823
10,C22A A37G C60G U64G,≤ 0.5
11,C22A A37U C66U,≤ 0.5
12,C22A A40C G50C,0.908
13,C22A A40G,0.671
14,C22A A40U A43C G48A A69U,≤ 0.5
15,C22A A42C,0.635
16,C22A A42G,0.923
17,C22A A42G C49U,≤ 0.5
18,C22A A42U,0.677
19,C22A A42U C62U,0.549
20,C22A A42U G50C A57G,≤ 0.5
21,C22A A43C G63C G67A,≤ 0.5
22,C22A A43G G63U U64A,≤ 0.5
23,C22A A43U C60A,≤ 0.5
24,C22A A43U G68A,≤ 0.5

row,Variant,yeast fitness
1,C22A A45C C61U,0.604
2,C22A A45U,0.837
3,C22A A57U G67A,0.545
4,C22A A65C,0.836
5,C22A A65U A70G,0.662
6,C22A A69U,0.843
7,C22A C24A U26C,0.559
8,C22A C24A U26C C49U U64A,≤ 0.5
9,C22A C24A U26C U35C,≤ 0.5
10,C22A C24G,0.507
11,C22A C24G A36G G39C C66U,≤ 0.5
12,C22A C24G A43G,≤ 0.5
13,C22A C24G A43U C62A,≤ 0.5
14,C22A C24G C60G C66G,0.542
15,C22A C24G G52A G67C G68A,≤ 0.5
16,C22A C24G G67C G68A,≤ 0.5
17,C22A C24G U53C,≤ 0.5
18,C22A C24U C30U C31G C66U,0.615
19,C22A C24U U28A A37G,≤ 0.5
20,C22A C27A,0.718
21,C22A C27A A36U G39C,≤ 0.5
22,C22A C27G A65U,≤ 0.5
23,C22A C27G G68U,≤ 0.5
24,C22A C27U A43G C46G C49U A69C,≤ 0.5

row,Variant,yeast fitness
1,C22A C27U A57U,≤ 0.5
2,C22A C29A C61U,≤ 0.5
3,C22A C29A C66A,0.513
4,C22A C29G,0.55
5,C22A C29G C34G A42C C62G,≤ 0.5
6,C22A C29G C62A A69U,≤ 0.5
7,C22A C29G G38C A65U,≤ 0.5
8,C22A C29U A69U,0.592
9,C22A C29U C33G C46U C62U,≤ 0.5
10,C22A C29U C49U,0.622
11,C22A C29U C66G,≤ 0.5
12,C22A C29U G56A C60G,≤ 0.5
13,C22A C30A C31U G68C,≤ 0.5
14,C22A C30A C33U C61G C62U,≤ 0.5
15,C22A C30A U54C C55G,≤ 0.5
16,C22A C30G,0.636
17,C22A C30U,0.647
18,C22A C30U C34G A70U,≤ 0.5
19,C22A C31A,0.789
20,C22A C31G C46A C49U,≤ 0.5
21,C22A C31G G38C A43G,≤ 0.5
22,C22A C31G U35A,0.558
23,C22A C31U A45G,0.667
